Legend:
Rattus norvegicus [1] = assay: Antiinflammatory activity in carrageenan-induced Wistar rat paw edema model assessed as increase in paw volume at 20 mg/kg, po measured 3 hrs after carrageenan challenge relative to control; format: functional
Summary of the method: (§1)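 Wistar rats of either sex (150–175 g), fasted 16 h overnight, groups of six; compound dosed orally at 20 mg/kg bw. 30 min later 0.1 ml of 1% carrageenan in normal saline injected into subplantar aponeurosis of left hind paw. Paw volume read by plethysmometer at 0, 3 and 5 h; increase in volume (ml, SEM) and % inhibition versus control.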

Rattus norvegicus [2] = assay: Antiinflammatory activity in carrageenan-induced Wistar rat paw edema model assessed as increase in paw volume at 20 mg/kg, po measured 5 hrs after carrageenan challenge relative to control; format: functional; summary of the method: as §1
[3] = molecular target: Prostaglandin G/H synthase 2 (Ovis aries) (UniProt P79208); assay: Inhibition of recombinant COX2 at 0.05 uM
[4] = molecular target: Prostaglandin G/H synthase 1 (Ovis aries) (UniProt P05979); assay: Inhibition of recombinant COX1 at 0.05 uM
Rattus norvegicus [5] = assay: Gastrointestinal toxicity in Wistar rat assessed as induction of gastric ulceration at 60 mg/kg, po; format: organism-based, Stomach; design: dose 60 mg/kg, route oral; settings: in vivo
Summary of the method: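 Acute gastric ulcerogenicity in Wistar rats given 60 mg/kg bw orally. Animals sacrificed under deep ether anesthesia 6 h after treatment. Stomachs removed and opened along the greater curvature, then examined for lesions or bleeding.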

Prostaglandin G/H synthase 1 (Ovis aries), sequence (P05979 whole entry, looked up): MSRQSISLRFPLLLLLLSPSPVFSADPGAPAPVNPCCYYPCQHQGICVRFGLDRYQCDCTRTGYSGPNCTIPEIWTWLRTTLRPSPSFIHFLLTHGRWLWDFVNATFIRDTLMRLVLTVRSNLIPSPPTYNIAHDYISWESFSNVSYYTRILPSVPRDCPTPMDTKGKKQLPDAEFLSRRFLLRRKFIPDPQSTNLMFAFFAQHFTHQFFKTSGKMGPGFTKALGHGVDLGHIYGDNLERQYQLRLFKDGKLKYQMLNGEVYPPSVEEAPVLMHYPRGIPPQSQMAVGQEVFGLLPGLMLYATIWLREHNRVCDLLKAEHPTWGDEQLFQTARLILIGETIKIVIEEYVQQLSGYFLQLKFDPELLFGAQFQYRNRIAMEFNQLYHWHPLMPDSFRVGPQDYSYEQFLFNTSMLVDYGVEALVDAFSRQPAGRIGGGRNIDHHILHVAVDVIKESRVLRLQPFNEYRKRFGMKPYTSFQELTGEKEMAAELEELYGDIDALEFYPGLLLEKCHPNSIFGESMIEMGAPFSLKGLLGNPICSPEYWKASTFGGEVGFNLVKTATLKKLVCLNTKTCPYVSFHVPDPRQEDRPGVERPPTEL
Prostaglandin G/H synthase 2 (Ovis aries), sequence (P79208 whole entry, looked up): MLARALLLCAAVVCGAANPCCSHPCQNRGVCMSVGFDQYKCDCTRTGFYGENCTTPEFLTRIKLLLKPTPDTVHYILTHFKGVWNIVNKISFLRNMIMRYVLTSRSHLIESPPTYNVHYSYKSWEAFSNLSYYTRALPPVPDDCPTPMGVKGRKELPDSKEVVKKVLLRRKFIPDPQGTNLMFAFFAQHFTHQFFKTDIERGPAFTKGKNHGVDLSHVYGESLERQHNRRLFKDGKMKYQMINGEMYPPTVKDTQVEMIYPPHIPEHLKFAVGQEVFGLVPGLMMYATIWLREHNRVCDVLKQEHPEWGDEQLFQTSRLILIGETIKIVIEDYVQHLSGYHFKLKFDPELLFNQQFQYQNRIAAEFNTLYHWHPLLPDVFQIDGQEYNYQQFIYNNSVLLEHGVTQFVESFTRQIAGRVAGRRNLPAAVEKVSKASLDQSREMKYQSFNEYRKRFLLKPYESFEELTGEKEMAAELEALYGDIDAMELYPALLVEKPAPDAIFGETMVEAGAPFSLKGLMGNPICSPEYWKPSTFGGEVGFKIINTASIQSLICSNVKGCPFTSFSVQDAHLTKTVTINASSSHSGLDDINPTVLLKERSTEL

inhibition [3] [%] | inhibition [4] [%] | Structure (SMILES) | Activity (Rattus norvegicus [1]) [%] | Activity (Rattus norvegicus [2]) [%] | Activity (Rattus norvegicus [5])
 |  | COc1ccc(C2=NN(c3ccc(S(N)(=O)=O)cc3)C(c3ccc(OC)c(OC)c3)C2)c(O)c1 (stereo unspecified) | 9 | 13 | 
 |  | COc1ccc(C2=NN(c3ccc(S(N)(=O)=O)cc3)C(c3ccccc3Cl)C2)c(O)c1 (stereo unspecified) | 60 | 35.3 | 
 |  | COc1ccc(C2=NN(c3ccc(S(N)(=O)=O)cc3)C(c3ccc(Cl)cc3)C2)c(OC)c1 (stereo unspecified) | 25 | 6.6 | 
 |  | COc1ccc(C2=NN(c3ccc(S(N)(=O)=O)cc3)C(c3cccc(O)c3)C2)c(OC)c1 (stereo unspecified) | 26.6 | 5.3 | 
85.7 | 73.2 | COc1ccc(C2=NN(c3ccc(S(N)(=O)=O)cc3)C(c3ccccc3)C2)c(OC)c1 (stereo unspecified) | 70 | 66.5 | Non-toxic
38.6 | 30 | COc1ccc(C2=NN(c3ccc(S(N)(=O)=O)cc3)C(c3cc(OC)c(OC)c(OC)c3)C2)c(OC)c1 (stereo unspecified) | 83.3 | 76.6 | Non-toxic
 |  | COc1ccc(C2=NN(c3ccc(S(N)(=O)=O)cc3)C(c3cc(OC)c(OC)c(OC)c3)C2)c(O)c1 (stereo unspecified) | 0 | 0 | 
 |  | COc1ccc(C2CC(c3c(O)ccc4c(C)cc(=O)oc34)=NN2c2ccc(S(N)(=O)=O)cc2)cc1 (stereo unspecified) | 20 | 10.6 | 
 |  | COc1ccc(C2CC(c3ccc(OC)cc3OC)=NN2c2ccc(S(N)(=O)=O)cc2)cc1 (stereo unspecified) | 49.3 | 10.6 | 
42.9 | 58.8 | COc1ccc(C2=NN(c3ccc(S(N)(=O)=O)cc3)C(c3cccc([N+](=O)[O-])c3)C2)c(OC)c1 (stereo unspecified) | 68.8 | 57.6 | Non-toxic
 |  | Cc1cc(=O)oc2c(C3=NN(c4ccc(S(N)(=O)=O)cc4)C(c4cccc(O)c4)C3)c(O)ccc12 (stereo unspecified) | 20 | 30.6 | 
 |  | COc1ccc(C2=NN(c3ccc(S(N)(=O)=O)cc3)C(c3ccc(Cl)cc3)C2)c(O)c1 (stereo unspecified) | 28.6 | 46.3 | 
 |  | COc1ccc(C2CC(c3ccccc3O)=NN2c2ccc(S(N)(=O)=O)cc2)cc1 (stereo unspecified) | 50 | 41.3 | 
50 | 60.9 | COc1ccc(C2=NN(c3ccc(S(N)(=O)=O)cc3)C(c3ccc(N(C)C)cc3)C2)c(OC)c1 (stereo unspecified) | 79.6 | 79.6 | Non-toxic
 |  | COc1ccc(C2=NN(c3ccc(S(N)(=O)=O)cc3)C(c3ccccc3)C2)c(O)c1 (stereo unspecified) | 0 | 0 | 
 |  | Cc1ccc(-c2cc(C(F)(F)F)nn2-c2ccc(S(N)(=O)=O)cc2)cc1 [CELECOXIB] |  | 40 | 
 |  | COc1ccc(C2CC(c3ccc(OC)cc3O)=NN2c2ccc(S(N)(=O)=O)cc2)cc1 (stereo unspecified) | 27 | 37.3 | 
 |  | COc1ccc(C2CC(c3ccccc3O)=NN2c2ccc(S(N)(=O)=O)cc2)cc1OC (stereo unspecified) | 52 | 10.6 | 
 |  | COc1ccc(C2=NN(c3ccc(S(N)(=O)=O)cc3)C(c3ccccc3Cl)C2)c(OC)c1 (stereo unspecified) | 26.3 | 46.3 | 
 |  | COc1ccc(C2=NN(c3ccc(S(N)(=O)=O)cc3)C(c3cccc(O)c3)C2)c(O)c1 (stereo unspecified) | 33.3 | 8.3 | 
